Test results: ChEMBL document CHEMBL1799944, “New 2-heterocyclyl-imidazo[2,1-i]purin-5-one derivatives as potent and selective human A3 adenosine receptor antagonists” (J Med Chem, 2011)
pIC50, pKi: −log10 of the molar value.

Columns and labels:
[1] = Solubility of compound in water; assay type: physicochemical
[2] = molecular target: T1, Adenosine receptor A1 (Homo sapiens) (UniProt P30542); test: Displacement of [3H]DPCPX from human adenosine A1 receptor expressed in CHO cells at =<5000 nM after 120 mins by scintillation spectrometry; assay type: cell-based
T1 sequence (whole entry): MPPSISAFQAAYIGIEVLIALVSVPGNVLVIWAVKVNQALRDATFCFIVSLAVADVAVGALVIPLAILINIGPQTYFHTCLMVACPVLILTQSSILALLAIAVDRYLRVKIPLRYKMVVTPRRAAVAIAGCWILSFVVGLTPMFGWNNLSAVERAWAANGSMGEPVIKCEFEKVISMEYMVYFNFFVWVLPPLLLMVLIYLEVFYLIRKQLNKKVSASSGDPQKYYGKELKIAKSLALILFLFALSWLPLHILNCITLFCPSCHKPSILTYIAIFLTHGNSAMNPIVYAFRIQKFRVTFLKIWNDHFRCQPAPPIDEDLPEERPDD
In short: (§1)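 hA1 CHO membranes (50 μg protein/assay) in 50 mM Tris HCl pH 7.4, pretreated with adenosine deaminase 2 UI/mL for 30 min at 37 °C. Incubated with 1 nM [3H]DPCPX plus 6-8 ligand concentrations for 120 min at 25 °C. Nonspecific binding defined with 1 μM DPCPX. Ki from IC50 by Cheng-Prusoff; geometric means with 95% confidence limits.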

Adenosine receptor A1 = molecular target: T2, Adenosine receptor A1 (Homo sapiens, UniProt P30542); test: Displacement of [3H]DPCPX from human adenosine A1 receptor expressed in CHO cells after 120 mins by scintillation spectrometry; assay type: cell-based; in short: as §1
T2 sequence (P30542 whole entry): T1 sequence (whole entry)

Adenosine receptor A2a [3] = molecular target: T3, Adenosine receptor A2a (Homo sapiens, UniProt P29274); test: Displacement of [3H]ZM 241385 from human adenosine A2A receptor expressed in CHO cells after 60 mins by scintillation spectrometry; assay type: cell-based
[4] = molecular target: T4, Adenosine receptor A2b (Homo sapiens) (UniProt P29275); test: Antagonist activity human adenosine A2B receptor expressed in CHO cells assessed as inhibition of NECA-mediated [3H]cAMP accumulation at =<5000 nM after 150 mins by scintillation counter; assay type: functional, cell-based
T4 sequence (whole entry): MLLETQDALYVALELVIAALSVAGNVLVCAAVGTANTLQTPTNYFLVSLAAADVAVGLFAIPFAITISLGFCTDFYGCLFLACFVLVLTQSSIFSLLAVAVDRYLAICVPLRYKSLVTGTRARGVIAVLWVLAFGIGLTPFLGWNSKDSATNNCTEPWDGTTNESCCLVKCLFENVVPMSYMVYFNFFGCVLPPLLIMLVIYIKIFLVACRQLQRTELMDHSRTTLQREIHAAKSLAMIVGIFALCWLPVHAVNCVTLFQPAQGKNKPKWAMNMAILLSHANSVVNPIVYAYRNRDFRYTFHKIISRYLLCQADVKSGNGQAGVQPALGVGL
In short: (§2)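 Intact CHO cells expressing hA2B (1 x 10^6 cells/assay), preincubated 10 min at 37 °C in saline buffer pH 7.4 with 2 IU/mL adenosine deaminase and Ro 20-1724. Antagonism of 100 nM NECA-stimulated cAMP rise. Stopped with cold 6% TCA, ether-extracted. cAMP measured by competition binding with [3H]cAMP and beef adrenal binding protein (4 °C, 150 min), charcoal separation, scintillation counting. IC50 by sigmoid nonlinear regression, mean ± SEM.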

Adenosine receptor A3 [5] = molecular target: T5, Adenosine receptor A3 (Homo sapiens, UniProt P0DMS8); test: Antagonist activity human adenosine A3 receptor expressed in CHO cells assessed as blockade of Cl-IB-MECA-mediated inhibition of forskolin-stimulated [3H]cAMP accumulation after 150 mins by scintillation counter; assay type: functional, cell-based
T5 sequence (P0DMS8 whole entry): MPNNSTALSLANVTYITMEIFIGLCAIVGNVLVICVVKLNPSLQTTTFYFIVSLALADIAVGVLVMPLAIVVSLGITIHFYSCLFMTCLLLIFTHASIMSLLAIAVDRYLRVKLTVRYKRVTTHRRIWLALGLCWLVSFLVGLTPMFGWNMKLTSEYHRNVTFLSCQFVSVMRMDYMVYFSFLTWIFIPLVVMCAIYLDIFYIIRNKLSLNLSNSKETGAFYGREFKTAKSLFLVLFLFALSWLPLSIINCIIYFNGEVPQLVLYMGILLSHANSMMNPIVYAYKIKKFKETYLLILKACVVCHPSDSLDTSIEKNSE
In short: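 hA3-expressing CHO cells (1 x 10^6 cells/assay), preincubated 10 min at 37 °C in saline buffer pH 7.4 with adenosine deaminase 2 IU/mL and Ro 20-1724. Antagonism of 100 nM Cl-IB-MECA inhibition of cAMP in presence of 1 μM forskolin. Stopped with cold TCA. cAMP by [3H]cAMP competition protein binding (4 °C, 150 min), scintillation counting. IC50 from sigmoid nonlinear regression, mean ± SEM.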

Homo sapiens = species: Homo sapiens; test: Ratio of Ki for human adenosine A2A receptor to Ki for human adenosine A3 receptor
Adenosine receptor A2a [6] = molecular target: T3, Adenosine receptor A2a; test: Displacement of [3H]ZM 241385 from human adenosine A2A receptor expressed in CHO cells at <=5000 nM after 60 mins by scintillation spectrometry; assay type: cell-based
Adenosine receptor A2b = molecular target: T6, Adenosine receptor A2b (Homo sapiens, UniProt P29275); test: Antagonist activity human adenosine A2B receptor expressed in CHO cells assessed as inhibition of NECA-mediated [3H]cAMP accumulation after 150 mins by scintillation counter; assay type: functional, cell-based; in short: as §2
T6 sequence (P29275 whole entry): T4 sequence (whole entry)

Adenosine receptor A3 [7] = molecular target: T5, Adenosine receptor A3; test: Displacement of [3H]MRE 3008F20 from human adenosine A3 receptor expressed in CHO cells after 120 mins by scintillation spectrometry; assay type: cell-based
In short: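 Membranes from hA3 CHO cells (50 μg protein/assay) in 50 mM Tris HCl, 10 mM MgCl2, 1 mM EDTA pH 7.4, adenosine deaminase-treated. Incubated with 1 nM [3H]MRE 3008F20 and 6-8 ligand concentrations, 120 min at 4 °C. Nonspecific defined with 1 μM MRE 3008F20 (~25% of total). GF/B filtration, three ice-cold washes, scintillation counting. Ki via Cheng-Prusoff; geometric mean, 95% confidence limits, n = 3-6.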

[8] = molecular target: Adenosine receptors; A1 & A3 (Homo sapiens) (UniProt P30542+P0DMS8); test: Ratio of Ki for human adenosine A1 receptor to Ki for human adenosine A3 receptor
Adenosine receptor A3 [9] = molecular target: T5, Adenosine receptor A3; test: Inverse agonist activity at human recombinant A3 adenosine receptor expressed CHO cells by [35S]GTPgammaS binding assay; assay type: functional, cell-based

T3 sequence (P29274 whole entry): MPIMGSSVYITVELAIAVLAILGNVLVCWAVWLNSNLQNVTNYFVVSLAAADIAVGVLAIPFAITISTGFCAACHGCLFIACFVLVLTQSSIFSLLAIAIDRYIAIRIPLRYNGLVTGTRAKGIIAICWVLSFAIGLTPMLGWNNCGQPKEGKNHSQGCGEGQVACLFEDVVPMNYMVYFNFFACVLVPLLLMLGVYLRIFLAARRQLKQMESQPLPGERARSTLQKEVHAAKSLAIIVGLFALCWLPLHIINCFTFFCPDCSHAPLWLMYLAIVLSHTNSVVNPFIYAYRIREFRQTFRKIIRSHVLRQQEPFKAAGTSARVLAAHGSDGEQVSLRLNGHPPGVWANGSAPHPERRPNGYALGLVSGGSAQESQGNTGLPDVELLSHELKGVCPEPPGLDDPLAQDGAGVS

Row | solubility [1] [mg/mL] | inhibition [2] [%] | pKi (Adenosine receptor A1) | pKi (Adenosine receptor A2a [3]) | inhibition [4] [%] | pIC50 (Adenosine receptor A3 [5]) | Ratio Ki (Homo sapiens) | inhibition (Adenosine receptor A2a [6]) [%] | pIC50 (Adenosine receptor A2b) | pKi (Adenosine receptor A3 [7]) | Ratio Ki [8] | pIC50 (Adenosine receptor A3 [9]) | SMILES
1 |  | 28 | < 5.30 | < 5.30 | 27 |  | 330 | 13 | < 5.30 | 7.82 |  |  | CCC1CN2C(=O)N(Cc3ccccc3)c3nc(-c4cc(C)n(C)n4)[nH]c3C2=N1 (racemic)
2 |  |  |  |  |  |  |  |  |  |  |  | 8.40 | CC[C@@H]1CN2C(=O)N(C)c3nc(-c4cc(Cl)cc(Cl)c4Cl)[nH]c3C2=N1
3 |  | 20 | < 5.30 | < 5.30 | 16 |  | 330 | 1 | < 5.30 | 7.90 |  |  | C=CCN1C(=O)N2CC(CC)N=C2c2[nH]c(-c3cc(C)n(C)n3)nc21 (racemic)

Further lines, the compound ahead of its results:

Row | SMILES | solubility [1] [mg/mL] | inhibition [2] [%] | pKi (Adenosine receptor A1) | pKi (Adenosine receptor A2a [3]) | inhibition [4] [%] | pIC50 (Adenosine receptor A3 [5]) | Ratio Ki (Homo sapiens) | inhibition (Adenosine receptor A2a [6]) [%] | pIC50 (Adenosine receptor A2b) | pKi (Adenosine receptor A3 [7]) | Ratio Ki [8] | pIC50 (Adenosine receptor A3 [9])
4 | CCCN1C(=O)N2C[C@@H](CC)N=C2c2[nH]c(C34CCC(O)(CC3)CC4)nc21 | > 100 |  |  |  |  |  |  |  |  |  |  | 
5 | C=CCN1C(=O)N2CC(C)N=C2c2[nH]c(-c3cc(OC)nn3C)nc21 (racemic) |  | 30 | < 5.30 | < 5.30 | 13 | 7.84 | 2100 | 1 | < 5.30 | 8.63 | 2100 | 
6 | Cc1cc(-c2nc3c([nH]2)C2=NC(C)CN2C(=O)N3Cc2ccccc2)nn1C (configuration not stated) |  | 22 | < 5.30 | < 5.30 | 24 |  | 330 | 9 | < 5.30 | 7.91 | > 400 | 
7 | COc1cc(-c2nc3c([nH]2)C2=NC(C)CN2C(=O)N3Cc2ccccc2)on1 (racemic) |  | 35 | < 5.30 | < 5.30 | 11 | 7.69 | > 1800 | 5 | < 5.30 | 8.57 | 1800 | 
